bIAP inh: bovine intestinal alkaline phosphatase inhibitors, primary screen, selectivity assay for TNAP inhibitor project, biochemical, bovine IAP, CDP-star luminescence; alkaline phosphatase, intestinal [Bos taurus]; purified bovine IAP, 30 min; inhibition, % at 20 µM; 190,000 tested, under 10 active; AID 1019, 2008;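 active means over 50% inhibition of intestinal alkaline phosphatase at 20 µM in the single-dose screen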
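System: Purified bovine intestinal alkaline phosphatase (IAP) enzyme | Input: IAP diluted 1/65,000,000 in the well | Also added: CDP-star chemiluminescent phosphatase substrate, 30 µM final | Dosing: 20 µM single dose | Times: Enzyme reaction for 30 min at room temperature | Detection: Luminescence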
mIAP act: activators of mouse IAP, primary screen, biochemical, luminescence, uHTS. intestinal alkaline phosphatase [Mus musculus]. muIAP, CDP-Star luminescence, 30 min; active compounds read high; 1 = vehicle-only enzyme signal, 0 = enzyme-free wells. activation factor at 10 µM. hit rate 0.24% among 330,000. AID 2805, 2010;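 active means activation factor of at least 2 at 20 µM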
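also added = chemiluminescent substrate CDP-Star | test system = mouse IAP enzyme | signal = chemiluminescence readout | compound = DMSO-dissolved test compounds | incubation = 30 min at room temperature | benchmarks = DMSO wells, no-enzyme wells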
bIAP act: bovine intestinal alkaline phosphatase activators, primary screen, biochemical, bovine IAP, CDP-star luminescence. hit rate 0.17% among 200,000. activation factor at 20 µM. purified bovine IAP, 30 min; active compounds read high; fold of DMSO-control signal, blank-subtracted. AID 1016, 2008;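 active means activation factor of 2 or more at 20 µM, a signal rise over negative controls twice the positive control's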
mIAP block: inhibitors of mouse IAP, primary screen, biochemical, luminescence, uHTS; purified mouse IAP, CDP-Star luminescence, 30 min; intestinal alkaline phosphatase [Mus musculus]; inhibition, % at 10 µM; hit rate 0.2% among 330,000; AID 2806, 2010;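 active means inhibition of at least 40% at 10 µM in the primary screen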;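 further: plate controls were DMSO with enzyme for no effect and no enzyme wells for full effect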
hIAP act: human IAP activators, primary screen, biochemical, luminescence, uHTS. Intestinal-type alkaline phosphatase (Homo sapiens), P09923. purified human IAP, CDP-Star luminescence, 30 min; active compounds read high; 1 = vehicle-only enzyme, 0 = enzyme-free background. hit rate 0.16% among 330,000. activation factor at 10 µM;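 active means activation factor of the enzyme at least 2-fold when tested at 20 µM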
Target sequence (P09923 whole entry, looked up): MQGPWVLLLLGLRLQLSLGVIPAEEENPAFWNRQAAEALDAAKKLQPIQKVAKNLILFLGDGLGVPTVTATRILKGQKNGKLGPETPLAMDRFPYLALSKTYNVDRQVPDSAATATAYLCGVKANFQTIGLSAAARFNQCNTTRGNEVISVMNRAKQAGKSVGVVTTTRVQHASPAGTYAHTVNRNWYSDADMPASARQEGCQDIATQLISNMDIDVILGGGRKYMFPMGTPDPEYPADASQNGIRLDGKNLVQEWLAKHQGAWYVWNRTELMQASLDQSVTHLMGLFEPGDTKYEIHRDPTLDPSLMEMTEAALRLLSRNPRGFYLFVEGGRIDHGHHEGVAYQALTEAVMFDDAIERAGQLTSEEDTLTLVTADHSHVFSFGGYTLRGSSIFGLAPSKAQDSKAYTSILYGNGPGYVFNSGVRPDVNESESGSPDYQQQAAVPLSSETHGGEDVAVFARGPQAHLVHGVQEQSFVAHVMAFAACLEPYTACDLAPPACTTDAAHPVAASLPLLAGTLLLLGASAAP
hIAP block: human IAP inhibitors, primary screen, biochemical, luminescence, uHTS; AID 2544, 2010; Intestinal-type alkaline phosphatase (Homo sapiens), P09923; hit rate 0.12% among 330,000; purified IAP, CDP-Star luminescence, 30 min; inhibition, % at 10 µM;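 active means inhibition reaching a set limit with compound at 10 µM in the primary screen, cut at about 35% in these data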;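 further: plate controls were DMSO wells with enzyme for no effect and no-enzyme buffer wells for full effect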
hIAP act conf: human IAP activators, confirmation, biochemical, luminescence, single concentration, uHTS hits. activation (%Activity, negative = activation), % at 8.3 µM. hit rate 10% among 880. shares compounds with hIAP act. AID 434926, 2010. purified IAP, CDP-Star luminescence, 30 min; active compounds read low;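 active means at least twofold enzyme activation in any of six single-dose repeats, which the averaged readout prints as negative percent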
mIAP inh confirm: inhibitors of mouse IAP, confirmation, biochemical, luminescence, single concentration. shares compounds with mIAP block. purified mouse IAP, CDP-Star luminescence, 30 min. inhibition, % at 10 µM. hit rate 4.7% among 11,000;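 active means inhibition of at least 40% at 10 µM in either of the two replicates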;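 further: plate controls were DMSO wells with enzyme for no effect and buffer wells lacking enzyme for full effect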
Starred values were filed as active, the others as inactive; i = inactive; nt = no result given. Shown are actives, neighbours in structure and some others; about 0.72% of the full set was active somewhere.

SMILES | bIAP inh | mIAP act | bIAP act | mIAP block | hIAP act | hIAP block | hIAP act conf | mIAP inh confirm
Cc1ccc(CNC(=S)NC2CCC(C(C)(C)C)CC2)cc1 (configuration not stated) | nt | 4.5* | nt | -355 | 2.1* | -107 | -26 | -100
CCN(Cc1ccccc1)C(c1cc2cc(C)ccc2[nH]c1=O)c1nnnn1CCOC (configuration not stated) | 16 | 0.44 | 0.8 | 56* | 1.1 | -13 | nt | 57*
O=C(Nc1ccccc1N1CCOCC1)C1CCCO1 (configuration not stated) | nt | 0.94 | nt | 6 | 0.96 | 4 | nt | nt
CCCCNC(=O)c1cc2cc(CC)ccc2[nH]1 | nt | 1.2 | nt | -22 | 1 | -3 | nt | nt
Nc1c(/C=C2/C=CC(=O)C(O)=C2)c(=O)nc2sc(CC(=O)N3CCCCC3)nn12 | nt | 0.39 | nt | 61* | 0.46 | 54* | 4 | 83*
N#C/C(=C\c1ccc(O)c(O)c1)C(=O)c1ccc(O)c(O)c1 | nt | 0.13 | nt | 87* | 0.63 | 37* | 74 | 86*
CN(CC(=O)Nc1cccc(F)c1)CC(=O)N(C)c1c(N)n(Cc2ccccc2)c(=O)[nH]c1=O | nt | 1 | nt | 0 | 1.1 | -6 | nt | nt
FC(F)(F)c1cccc(NC(=S)NNC(=S)Nc2ccc(Cl)cc2)c1 | nt | 0.88 | nt | 12 | 0.94 | 6 | nt | nt
COc1ccc(CCN2CC(C(=O)N3CCSCC3)CCC2=O)cc1 (configuration not stated) | nt | 1 | nt | -2 | 1 | -3 | nt | nt
CC(C)Cc1ccc(CN2CCC(n3nccc3NC(=O)C3CCCC3)CC2)cc1 | nt | 2.4* | nt | -143 | 3.3* | -232 | 5 | -98
O=C(/C=C/c1ccc(O)c(O)c1)NC(=O)c1ccccc1O | nt | 0.52 | nt | 48* | 0.43 | 57* | -8 | 59*
CC(C)n1c(O)c(N=Nc2ccc(Cl)nn2)c2ccccc21 | 49 | 1 | 0.5 | -1 | 0.7 | 30 | nt | nt
Cc1ccc(S(=O)(=O)/N=C2/NC(=O)/C(=C\c3ccco3)S2)cc1 | 2 | 0.6 | 1 | 40* | 0.92 | 8 | nt | 43*
O=C1/C(=C\c2cccc(O)c2O)SC(=S)N1Cc1ccccc1 | nt | 0.59 | nt | 41* | 0.55 | 45* | 6 | 63*
CC(=O)Nc1ccc(NC(=O)Nc2ccc(C)c(C)c2)cc1 | -5 | 1.2 | 1.1 | -20 | 0.79 | 22 | nt | nt
COCCn1nnnc1C(c1cc2c(C)cc(C)cc2[nH]c1=O)N1CCCCCC1 (configuration not stated) | -11 | 0.87 | 1.1 | 13 | 0.73 | 27 | nt | nt
COc1cc([N+](=O)[O-])ccc1NC(=O)NCC1CCN(Cc2ccc(Cl)cc2)CC1 | nt | 1 | nt | -2 | 0.92 | 8 | nt | nt
COc1cc(NC(=O)NCC2CCN(Cc3ccccc3Cl)CC2)cc(OC)c1OC | nt | 4* | nt | -301 | 2.6* | -158 | -142* | -148
Cc1ccc(C)c(CN2CCC(n3nccc3NC(=O)CCCc3ccccc3)CC2)c1 | nt | 2.4* | nt | -138 | 2.6* | -164 | -61 | -131
C#CCOCCOCCOCCNc1nc(N2CCOCC2)nc(N2CCN(C(=O)CCCCCCCCCCNC(=O)[C@@H](CCSC)n3cc(CCO)nn3)CC2)n1 | nt | 1.3 | nt | -27 | 0.97 | 3 | nt | nt
COC(=O)C1=CO[C@@H](O[C@@H]2O[C@H](CO)[C@@H](O)[C@H](O)[C@H]2O)C2C1C=C[C@@]2(O)CO (some centres not stated) | nt | 0.91 | nt | 9 | 1 | -2 | nt | nt
COc1ccc(N(C(=O)c2cnccn2)C(C(=O)NC2CCCCC2)c2cc(OC)c(OC)c(OC)c2)cc1 (configuration not stated) | nt | 1 | nt | -1 | 0.93 | 7 | nt | nt
COc1ccc(CCN2C(=O)c3ccncc3C2=O)cc1OC | -5 | 1.1 | 1.1 | -9 | 2.4* | -139 | 67 | nt
CC(=O)c1ccc(-c2ccc(/C=C(/Sc3n[nH]c(C)n3)C(=O)O)o2)cc1 | nt | 0.74 | nt | 26 | 1.3 | -26 | nt | nt
Cc1cc(OCc2cc(C(=O)N(C)C3CCOC3)no2)cc(C)c1Cl (configuration not stated) | nt | 0.93 | nt | 7 | 0.89 | 11 | nt | nt
SMILES | bIAP inh | mIAP act | bIAP act | mIAP block | hIAP act | hIAP block | hIAP act conf | mIAP inh confirm
COc1ccc(CN2CCNC(=O)C2CC(=O)NC2CC(C)(C)CC(C)(C)C2)cc1OC (configuration not stated) | nt | 1 | nt | 0 | 1 | -4 | nt | nt
CCNCCC(=O)N1c2ccccc2Sc2ccc(C(F)(F)F)cc21 | nt | 1.1 | nt | -10 | 1.1 | -10 | nt | nt
COc1cc(/C=C(\C#N)C(=O)c2ccc(O)c(O)c2)cc(I)c1O | nt | 0.17 | nt | 83* | 0.49 | 51* | 40 | 83*
Cn1c(CN2CCCCC2)nc2cc(NC(=O)c3ccccc3)ccc21 | -4 | 1 | 1 | -1 | 0.89 | 11 | nt | nt
O=C(CCCc1ccccc1)Nc1ccnn1C1CCN(Cc2ccc(Cl)cc2)CC1 | nt | 2.5* | nt | -150 | 2.9* | -195 | -2 | -118
O=c1[nH]c(/C=C\c2ccc(O)c(O)c2)nc(O)c1[N+](=O)[O-] | nt | 0.52 | nt | 48* | 0.57 | 43* | 3 | 75*
O=C1NC(=O)/C(=C\c2ccc(O)cc2O)S1 | 48 | 0.29 | 0.5 | 71* | 0.15 | 84* | 3 | 85*
CCNC(=O)NC(=O)CSc1ccc(S(=O)(=O)N2CCCCC2)cn1 | nt | 1 | nt | 0 | 1 | -1 | nt | nt
C=CCn1cc(CN2CCC(C(=O)Nc3cccc(-c4cccc(Cl)c4)c3)CC2)c(C)n1 | nt | 6.5* | nt | i | 7.9* | i | -37 | -274
CCNC(=O)Nc1ccccc1C(=O)OC | -2 | 1.1 | 1 | -5 | 1.2 | -19 | nt | nt
COc1cccc(/C=N/Nc2nn3cnnc3c3ccccc23)c1O | -49 | 1.1 | 1.5 | -9 | 2* | -105 | 40 | nt
O=C(/C=C/c1ccco1)NC(=S)Nc1ccccc1O | -6 | 0.55 | 1.1 | 46* | 0.89 | 11 | nt | 54*
N#Cc1c(N)sc2c1CCCCCC2 | 35 | 0.99 | 0.6 | 0 | 1.1 | -6 | nt | nt
NC1=NC(=O)/C(=C\c2ccco2)S1 | nt | 0.25 | nt | 75* | 0.87 | 13 | nt | 82*
CC(=O)Nc1ccc(N/C(N)=N/c2nc(C)cc(C)n2)cc1 | -1 | 1.1 | 1 | -6 | 0.89 | 11 | nt | nt
O=C1CC(c2ccc(O)c(O)c2)Oc2cc(O)cc(O)c21 (configuration not stated) | nt | 0.44 | nt | 56* | 0.56 | 44* | -34 | 53*
CCC1CCCCN1C(=O)CCc1nnc(Cc2cc(OC)ccc2OC)o1 (configuration not stated) | nt | 0.94 | nt | 6 | 1 | -3 | nt | nt

Bioassay records as filed in PubChem BioAssay.
